High-throughput results: PubChem, several laboratories
This is a sample that favours compounds with a hit; in the whole collection about 5.6% have one here.
CHOP inh: inhibitors of CHOP promoter induction, primary screen, cell-based, unfolded protein response, luciferase reporter; CHO-K1 CHOP-promoter luciferase, tunicamycin-induced, 15-18 h; inhibition, % at 10 µM; hit rate 3.8% among 220,000; AID 2732, 2010;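 active = compounds that reduced the stress-induced luciferase reporter signal by more than about 70% of percent inhibition, limit read from the data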;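 note: 0% = tunicamycin plus vehicle and 100% = wells without tunicamycin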
UPR XBP1 act: activators of adaptive XBP1 UPR arm, primary screen, cell-based, CHO-XBP1 luciferase reporter, luminescence, uHTS. IRE1-XBP1 UPR activation; percent of tunicamycin response, DMSO as zero. activation, % at 20 µM. hit rate 0.33% among 330,000. AID 463104, 2010;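 active = versus positive control, 20 µM dose yields 30% or more activation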;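 note: 100% = tunicamycin at 10 µg/mL and 0% = DMSO only wells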
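Signal: luciferase luminescence; Assay system: CHO-XBP1 luciferase reporter cells; Amount: one thousand reporter cells per well; Dosing: 20 µM single concentration, DMSO 1%; Benchmarks: high control tunicamycin 10 µg/mL final, low control DMSO vehicle only; Schedule: 6 h compound exposure at 37 °C, 5% CO2; Evaluation: percent activation relative to tunicamycin reference.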
CHOP UPR activ: activators of apoptotic CHOP UPR arm, primary screen, cell-based, CHO-CHOP luciferase reporter, luminescence, uHTS | UPR activation; percent of tunicamycin response over DMSO baseline | hit rate 0.34% among 330,000 | activation, % at 10 µM;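 active = at 10 µM dose, activation of 40% or more, normalized to positive control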;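 note: 100% = tunicamycin at 10 µg/mL and 0% = DMSO alone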
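measured by = luciferase luminescence | assay system = CHO-CHOP cells, stable luciferase reporter of PERK-eIF2a-CHOP signalling | amount = 500 reporter cells seeded per well | timing = 6 h compound exposure at 37 °C after overnight seeding | controls = positive tunicamycin 10 µg/mL, negative DMSO alone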
aDG glyco up: activators of alpha-DG glycosylation, primary screen, uHTS, Pro5-aDG cells, AlphaScreen | hit rate 0.22% among 360,000 | activation, % at 10 µM | alpha-DG glycosylation AlphaScreen (IIH6); 0% Pro5, 100% B10-LARGE cell signal;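 active = activation of at least 8% versus controls, or a plate z-score of at least 8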;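 note: Pro5 are CHO cells carrying HIG-tagged alpha-DG that lacks glycosylation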
MPTP block: mitochondrial permeability transition pore inhibitors, primary screen, biochemical, isolated mouse mitochondria, absorbance; Ca2+ swelling absorbance, 30 min; inhibition, % at 10 µM; hit rate 1.4% among 360,000;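 active = inhibition of 50% or more, scaled per plate between neutral and stimulator controls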;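 note: 0% = DMSO wells given calcium and 100% = 1 mM EGTA wells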
GRIN3A LBD mod: binders of NR3A ligand-binding domain, primary screen, biophysical, differential scanning fluorimetry, uHTS; NR3A LBD differential scanning fluorimetry, Tm shift; 0% = protein alone, 100% = glycine-bound protein; hit rate 2.5% among 340,000; Glutamate receptor ionotropic, NMDA 3A (GRIN3A) ligand-binding domain; Tm shift relative to glycine control, % at 25 µM; AID 1259313, 2017;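 active = melting temperature shift of at least 10% of the positive control shift, at one fixed dose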
* = called active by the depositor; . = no result given.

SMILES	CHOP inh	UPR XBP1 act	CHOP UPR activ	aDG glyco up	MPTP block	GRIN3A LBD mod
O=C(OCC(=O)c1c[nH]c2ccccc12)c1ccco1	12	-1	8	0	-2	3
Cc1ccc(-c2nnc(Nc3ccccc3)o2)cc1	84*	-8	-6	0	2	-1
O=[N+]([O-])c1ccc(S(=O)(=O)NCC(c2ccco2)N2CCc3ccccc3C2)cc1 (stereo not given)	.	-1	1	0	0	-7
COC(=O)c1[nH]c2ccc(C)cc2c1NC(=O)Oc1ccccc1	18	2	3	0	1	2
Cc1ccc2c(C)c(C(=O)Nc3cccnc3)oc2c1C	.	.	.	0	1	0
C[C@H](CO)N1C[C@H](C)[C@@H](CN(C)S(=O)(=O)c2ccc(Oc3ccccc3)nc2)OCc2cn(nn2)CCCC1=O	.	.	.	0	0	.
O=C(NCCCN1CCOCC1)c1ccc(Sc2ccccc2Cl)c([N+](=O)[O-])c1	33	0	-1	0	2	18*
Cc1cccc(Nc2nnc(SCC(=O)Nc3cccc(S(=O)(=O)N4CCCCC4)c3)s2)c1	14	1	3	1	10	15*
COc1ccc(C(=O)C2CCCN(C(=O)c3csc(SC)n3)C2)cc1F (stereo not given)	.	.	.	0	0	.
C/C(=N\N=C\c1ccccc1F)c1nnn(-c2nonc2N)c1C	10	2	3	0	2	25*
COc1ccc(C)cc1NS(=O)(=O)c1ccc2c(c1)N(C)CCO2	.	-1	0	0	0	18*
COc1cc(/C=C/c2ccc3cccc(OC)c3n2)c(O)c([N+](=O)[O-])c1	94*	5	1	0	1	-4
Cc1ccccc1N=Nc1c(N)n[nH]c1N	.	-3	1	0	0	7
CC(=O)Nc1ccc(S(=O)(=O)Nc2nc3ccccc3nc2Cl)cc1	.	-4	2	0	0	38*
Cc1ccccc1-n1c(SCC(=O)NC2CC2)nc2ccccc2c1=O	.	.	.	0	0	.
CCOc1ccc(/C=C2\SC(=S)N(Nc3ccccc3)C2=O)cc1OC	82*	2	1	0	0	-2
CCc1ccc(CN2CCC(N3CCC(C(=O)N4CCCC4)CC3)CC2)o1	.	-5	-3	0	2	0
COc1cccc(C(=O)COc2ccc(NC(=O)c3cccs3)cc2)c1	.	1	0	0	0	2
COc1cc(NC(=O)c2cc3ccccc3cc2O)c(OC)cc1Cl	83*	13	10	0	27	33*
CC1(C)CC(=O)C=C(c2n[nH]nc2C2CC2)C1	.	.	.	1	-1	.
CCOC(=O)c1sc(NC(=O)CSc2nnnn2-c2ccc(C)c(C)c2)nc1C	93*	0	-1	0	-3	1
O=C1NC[C@H](CCCCN2CCN(Cc3ccccc3)C(=O)C2=O)N(CC2CCCCC2)C1=O	.	.	.	0	0	.
CC(/C=N/NC(=O)CSc1ccccn1)=C\c1ccc(C(C)C)cc1	59	-1	3	0	4	-14
COc1ccc(Cl)c2c1[nH]c1nc(SCc3cccnc3)nnc12	86*	4	1	0	0	3
CSc1ccc(CNc2ccc(C)c(C)c2)cc1	92*	1	1	0	3	4
CN(CC(=O)Nc1cc(Cl)ccc1-n1cncn1)Cc1ccccc1N1CCOCC1	.	.	.	1	-2	.
